Assay [1] relates to Plasmodium yoelii nigeriensis. Put plainly: Antimalarial activity in multidrug-resistant Plasmodium yoelii nigeriensis infected Swiss mouse assessed as suppression of parasitaemia at 96 mg/kg, po two devided dose daily for 4 days. It counts as functional. Conditions: 96 mg/kg. The method in brief: (§1)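 Swiss mice of either sex (20 2 g) inoculated ip with 1 × 10⁶ MDR P. yoelii nigeriensis parasites on day 0. Five mice per dose, given oral doses in groundnut oil from day 0 to 3, twice daily. Parasitaemia read from thin blood smears on day 4. Suppression = [(C − T)/C] × 100 versus untreated controls. 100% means no parasites seen in 50 oil-immersion fields.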

In assay [2] the test system is Plasmodium yoelii nigeriensis. Put plainly: Antimalarial activity in multidrug-resistant Plasmodium yoelii nigeriensis infected Swiss mouse assessed as suppression of parasitaemia at 48 mg/kg, po two devided dose daily for 4 days. It counts as functional. The method in brief: as §1
Assay [3] concerns Plasmodium yoelii nigeriensis. Briefly: Antimalarial activity in multidrug-resistant Plasmodium yoelii nigeriensis infected Swiss mouse assessed as disease cure at 24 mg/kg, po two devided dose daily for 4 days by 28 day survival assay. It counts as functional. An outline of the steps: (§2)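 Swiss mice of either sex (20 2 g) inoculated ip with 1 × 10⁶ MDR P. yoelii nigeriensis (chloroquine-, mefloquine-, halofantrine-resistant) parasites on day 0. Five mice per dose. Oral dosing in groundnut oil (0.1 mL per dose) from day 0 to 3, as two divided doses daily. Thin blood smears on day 4, then twice weekly to day 28. Mice without patent infection by day 28 scored cured; % protection = fraction of mice cured. β-arteether as positive control.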

Assay [4] concerns Plasmodium yoelii nigeriensis. Briefly: Antimalarial activity in multidrug-resistant Plasmodium yoelii nigeriensis infected Swiss mouse assessed as disease cure at 48 mg/kg, po two devided dose daily for 4 days by 28 day survival assay. It counts as functional, organism-based. Details: dose 48 mg/kg. The method in brief: as §2
Assay [5] deals with Plasmodium yoelii nigeriensis. Briefly: Antimalarial activity in multidrug-resistant Plasmodium yoelii nigeriensis infected Swiss mouse assessed as disease cure at 96 mg/kg, po two devided dose daily for 4 days by 28 day survival assay. It counts as functional. An outline of the steps:
as §2

In assay [6] the test system is Plasmodium yoelii nigeriensis. Briefly: Antimalarial activity in multidrug-resistant Plasmodium yoelii nigeriensis infected Swiss mouse assessed as suppression of parasitaemia at 24 mg/kg, po two devided dose daily for 4 days. It counts as functional. The method in brief: as §1

Active and inactive are the calls of the source. No cut-off for these calls is given here.

Regarding `C=C(c1ccc(Cl)cc1)[C@@H]1CO[C@@]2(CC[C@@]3(C)[C@H](CC[C@@H]4[C@@H]3CC[C@]3(C)[C@@H]([C@H](C)CCC(=O)OC)CC[C@@H]43)C2)OO1` (relative stereo; form 1), the Activity in assay [1] was 56.02%. On the same count and under the same terms, the result for `C=C(c1ccccc1)[C@@H]1CO[C@@]2(CC[C@@]3(C)[C@H](CC[C@@H]4[C@@H]3CC[C@]3(C)[C@@H](O)CC[C@@H]43)C2)OO1` (relative stereo; form 1) reads 69.36%.

As for `C=C(c1ccc(Br)cc1)[C@@H]1CO[C@@]2(CC[C@@]3(C)[C@H](CC[C@@H]4[C@@H]3CC[C@]3(C)[C@@H](O)CC[C@@H]43)C2)OO1` (relative stereo; form 1), the Activity in assay [1] is given as 76.52%. Same read-out and setting: for `C=C(c1ccc(Cl)cc1)[C@@H]1CO[C@@]2(CC[C@@]3(C)[C@H](CC[C@@H]4[C@@H]3CC[C@]3(C)[C@@H]([C@H](C)C(C)=O)CC[C@@H]43)C2)OO1` (relative stereo; form 1) the value was 100%; for `C=C(c1ccc(Br)cc1)[C@@H]1CO[C@@]2(CC[C@@]3(C)[C@H](CC[C@@H]4[C@@H]3CC[C@]3(C)[C@@H]([C@H](C)C(C)=O)CC[C@@H]43)C2)OO1` (relative stereo; form 1), 56.73%. Consider `C=C(c1ccccc1)[C@@H]1CO[C@@]2(CC[C@@]3(C)[C@H](CC[C@@H]4[C@@H]3CC[C@]3(C)[C@@H](C(C)=O)CC[C@@H]43)C2)OO1` (relative stereo; form 1), for which, in assay [1], the Activity is 79.89%.

Consider `C=C(c1ccc(F)cc1)[C@@H]1CO[C@@]2(CC[C@@]3(C)[C@H](CC[C@@H]4[C@@H]3CC[C@]3(C)[C@@H](C(C)=O)CC[C@@H]43)C2)OO1` (relative stereo; form 1) [listing 1 of 2 here], for which the Activity in assay [2] (48 mg/kg) came to 88.03%. As to `C=C(c1ccc(Cl)cc1)[C@@H]1CO[C@@]2(CC[C@@]3(C)[C@H](CC[C@@H]4[C@@H]3CC[C@]3(C)[C@@H](C(C)=O)CC[C@@H]43)C2)OO1` (relative stereo; form 1), the Activity in assay [1] amounted to 90.98%. Take `C=C(c1ccc(F)cc1)[C@@H]1CO[C@@]2(CC[C@@]3(C)[C@H](CC[C@@H]4[C@@H]3CC[C@]3(C)[C@@H]([C@H](C)CCC(=O)OC)CC[C@@H]43)C2)OO1` (relative stereo; form 1): in assay [1], the Activity was found to be 45.31%.

Regarding `C=C(c1ccc(Br)cc1)[C@@H]1CO[C@@]2(CC[C@@]3(C)[C@H](CC[C@@H]4[C@@H]3CC[C@]3(C)[C@@H]([C@H](C)CCC(=O)OC)CC[C@@H]43)C2)OO1` (relative stereo; form 1), the Activity in assay [1] is 64.31%. Still for that read-out and setting: the result for `C=C(c1ccccc1)[C@@H]1CO[C@@]2(CC[C@@]3(C)[C@H](CC[C@@H]4[C@@H]3CC[C@]3(C)[C@@H]([C@H](C)C(C)=O)CC[C@@H]43)C2)OO1` (relative stereo; form 1) reads 94.31%. Same read-out and setting: the result for `C=C(c1ccc(F)cc1)[C@@H]1CO[C@@]2(CC[C@@]3(C)[C@H](CC[C@@H]4[C@@H]3CC[C@]3(C)[C@@H]([C@H](C)C(C)=O)CC[C@@H]43)C2)OO1` (relative stereo; form 1) reads 86.26%; that for `C=C(c1ccccc1)[C@@H]1CO[C@@]2(CC[C@@]3(C)[C@H](CC[C@@H]4[C@@H]3CC[C@]3(C)[C@@H]([C@H](C)CCC(=O)OC)CC[C@@H]43)C2)OO1` (relative stereo; form 1), 20.6%. With `C=C(c1ccc(Br)cc1)[C@@H]1CO[C@@]2(CC[C@@]3(C)[C@H](CC[C@@H]4[C@@H]3CC[C@]3(C)[C@@H](C(C)=O)CC[C@@H]43)C2)OO1` (relative stereo; form 1), the outcome in assay [3] and in assay [4] was inactive. In addition, the result in assay [5] was Active. In the case of `C=C(c1ccc(F)cc1)[C@@H]1CO[C@@]2(CC[C@@]3(C)[C@H](CC[C@@H]4[C@@H]3CC[C@]3(C)[C@@H](C(C)=O)CC[C@@H]43)C2)OO1` (relative stereo; form 1) [listing 2 of 2 here], the outcome in assay [4] was inactive.

`C=C(c1ccc(Cl)cc1)[C@@H]1CO[C@@]2(CC[C@@]3(C)[C@H](CC[C@@H]4[C@@H]3CC[C@]3(C)[C@@H]([C@H](C)CCC(=O)OC)CC[C@@H]43)C2)OO1` (relative stereo; form 2) [listing 1 of 2 here]: the Activity in assay [1] was 45.23%. For `C=C(c1ccc(Br)cc1)[C@@H]1CO[C@@]2(CC[C@@]3(C)[C@H](CC[C@@H]4[C@@H]3CC[C@]3(C)[C@@H](C(C)=O)CC[C@@H]43)C2)OO1` (relative stereo; form 2), in assay [1], the Activity is 89.78%. As for `C=C(c1ccc(Cl)cc1)[C@@H]1CO[C@@]2(CC[C@@]3(C)[C@H](CC[C@@H]4[C@@H]3CC[C@]3(C)[C@@H]([C@H](C)C(C)=O)CC[C@@H]43)C2)OO1` (relative stereo; form 2), in assay [1], the Activity was 34.65%. As to `C=C(c1ccc(Br)cc1)[C@@H]1CO[C@@]2(CC[C@@]3(C)[C@H](CC[C@@H]4[C@@H]3CC[C@]3(C)[C@@H]([C@H](C)C(C)=O)CC[C@@H]43)C2)OO1` (relative stereo; form 2), the Activity in assay [1] is on record as 41.83%. Still for that read-out and setting: for `C=C(c1ccc(F)cc1)[C@@H]1CO[C@@]2(CC[C@@]3(C)[C@H](CC[C@@H]4[C@@H]3CC[C@]3(C)[C@@H]([C@H](C)CCC(=O)OC)CC[C@@H]43)C2)OO1` (relative stereo; form 2) [listing 1 of 2 here] the value was 33.13%; for `C=C(c1ccc(Br)cc1)[C@@H]1CO[C@@]2(CC[C@@]3(C)[C@H](CC[C@@H]4[C@@H]3CC[C@]3(C)[C@@H]([C@H](C)CCC(=O)OC)CC[C@@H]43)C2)OO1` (relative stereo; form 2) [listing 1 of 2 here], 18.57%. On to `C=C(c1ccccc1)[C@@H]1CO[C@@]2(CC[C@@]3(C)[C@H](CC[C@@H]4[C@@H]3CC[C@]3(C)[C@@H]([C@H](C)C(C)=O)CC[C@@H]43)C2)OO1` (relative stereo; form 2), for which the Activity in assay [5] is 60%; in assay [1], 100%. For `C=C(c1ccc(F)cc1)[C@@H]1CO[C@@]2(CC[C@@]3(C)[C@H](CC[C@@H]4[C@@H]3CC[C@]3(C)[C@@H]([C@H](C)C(C)=O)CC[C@@H]43)C2)OO1` (relative stereo; form 2), the Activity is listed as 60% in assay [5] and 100% in assay [1]. With `C=C(c1ccccc1)[C@@H]1CO[C@@]2(CC[C@@]3(C)[C@H](CC[C@@H]4[C@@H]3CC[C@]3(C)[C@@H]([C@H](C)CCC(=O)OC)CC[C@@H]43)C2)OO1` (relative stereo; form 2) [listing 1 of 2 here], the Activity in assay [1] is 43.56%.

`C=C(c1ccc(Br)cc1)[C@@H]1CO[C@@]2(CC[C@@]3(C)[C@H](CC[C@@H]4[C@@H]3CC[C@]3(C)[C@@H]([C@H](C)CCC(=O)OC)CC[C@@H]43)C2)OO1` (relative stereo; form 2) [listing 2 of 2 here]: the result in assay [5] was inactive. For `C=C(c1ccc(Cl)cc1)[C@@H]1CO[C@@]2(CC[C@@]3(C)[C@H](CC[C@@H]4[C@@H]3CC[C@]3(C)[C@@H](C(C)=O)CC[C@@H]43)C2)OO1` (relative stereo; form 2), the result in assay [4] and in assay [5] was Active.

With `C=C(c1ccc(Cl)cc1)[C@@H]1CO[C@@]2(CC[C@@]3(C)[C@H](CC[C@@H]4[C@@H]3CC[C@]3(C)[C@@H]([C@H](C)CCC(=O)OC)CC[C@@H]43)C2)OO1` (relative stereo; form 2) [listing 2 of 2 here], the result in assay [5] was inactive. On to `C=C(c1ccc(F)cc1)[C@@H]1CO[C@@]2(CC[C@@]3(C)[C@H](CC[C@@H]4[C@@H]3CC[C@]3(C)[C@@H](C(C)=O)CC[C@@H]43)C2)OO1` (relative stereo; form 2), for which the outcome in assay [4] and in assay [5] was Active. With `C=C(c1ccc(F)cc1)[C@@H]1CO[C@@]2(CC[C@@]3(C)[C@H](CC[C@@H]4[C@@H]3CC[C@]3(C)[C@@H]([C@H](C)CCC(=O)OC)CC[C@@H]43)C2)OO1` (relative stereo; form 2) [listing 2 of 2 here], the result in assay [5] was inactive. As to `C=C(c1ccccc1)[C@@H]1CO[C@@]2(CC[C@@]3(C)[C@H](CC[C@@H]4[C@@H]3CC[C@]3(C)[C@@H](C(C)=O)CC[C@@H]43)C2)OO1` (relative stereo; form 2), the result in assay [4] and in assay [5] was Active. With `C=C(c1ccccc1)[C@@H]1CO[C@@]2(CC[C@@]3(C)[C@H](CC[C@@H]4[C@@H]3CC[C@]3(C)[C@@H]([C@H](C)CCC(=O)OC)CC[C@@H]43)C2)OO1` (relative stereo; form 2) [listing 2 of 2 here], the result in assay [5] was inactive. Turning to `CCO[C@H]1O[C@@H]2O[C@@]3(C)CC[C@H]4[C@H](C)CC[C@@H]([C@H]1C)[C@@]24OO3` [ARTEMOTIL], the Activity came out at 20% in assay [3], 100% in assay [6] and 100% in assay [2]. For the same compound, in assay [4], the outcome was Active.

These data come from ChEMBL document CHEMBL2177062, “Bile acid-based 1,2,4-trioxanes: synthesis and antimalarial assessment” (J Med Chem, 2012).
